MEKK3 PB1 HTS – modulators of MEKK3-MEK5 PB1 binding, primary screen, biochemical, wildtype MEKK3, multiplex bead flow cytometry, Alexa488-MEK5. bead-based flow cytometry, Alexa488-MEK5 binding to MEKK3; actives lie on both sides; 0 = blocked by unlabeled MEK5, 100 = vehicle. Mitogen-activated protein kinase kinase kinase 3 (Homo sapiens), Q99759. binding response (% of control), % at 10 µM. 1.4% of 290,000 active;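 active = binding response more than 3 SD above or below the average of its plate-row segment, actives on both sides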;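 note: Alexa488 bead fluorescence after subtracting the streptavidin-only scavenger bead signal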
Target sequence (Q99759 whole entry, looked up): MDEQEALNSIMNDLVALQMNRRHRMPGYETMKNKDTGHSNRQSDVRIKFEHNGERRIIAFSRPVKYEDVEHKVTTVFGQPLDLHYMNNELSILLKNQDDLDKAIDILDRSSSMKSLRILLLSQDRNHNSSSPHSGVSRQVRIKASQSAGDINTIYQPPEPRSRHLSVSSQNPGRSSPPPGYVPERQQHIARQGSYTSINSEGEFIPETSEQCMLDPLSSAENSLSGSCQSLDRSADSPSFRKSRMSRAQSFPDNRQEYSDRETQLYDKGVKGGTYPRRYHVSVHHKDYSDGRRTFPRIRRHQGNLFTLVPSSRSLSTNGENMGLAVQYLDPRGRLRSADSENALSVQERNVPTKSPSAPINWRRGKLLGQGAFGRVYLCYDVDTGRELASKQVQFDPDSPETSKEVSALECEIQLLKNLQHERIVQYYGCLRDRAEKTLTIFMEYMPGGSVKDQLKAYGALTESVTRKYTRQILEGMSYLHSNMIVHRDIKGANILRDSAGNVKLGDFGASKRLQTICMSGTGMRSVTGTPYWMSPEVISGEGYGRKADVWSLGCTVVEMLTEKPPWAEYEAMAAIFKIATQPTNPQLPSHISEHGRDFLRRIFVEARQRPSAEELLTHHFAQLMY
MEKK2mut PB1 HTS – MEK5 binding signal on mutant MEKK2 PB1, primary screen, biochemical, multiplex bead flow cytometry, Alexa488-MEK5; Alexa488-MEK5 binding to MEKK2 mutant; percent response, % at 10 µM; 0.35% of 290,000 active; in the data active = percent response above about 24%, passing the limit was not always enough
WT yeast gro inh – growth inhibition of WT strain, primary screen, mitochondrial fusion inhibitor project, WT and mutant strains, chemical genetic; mitochondrial fusion phenotypic screen; inhibition, % at 10 µM; 2.1% of 190,000 active; AID 1362, 2008; in the data active = inhibition above about 58%; tested in S. cerevisiae
ABCG2 block – ABCG2 efflux pump inhibitors, primary screen, multiplex with ABCB1, IgMXP3 cells, flow cytometry; Broad substrate specificity ATP-binding cassette transporter ABCG2 (Homo sapiens), Q9UNQ0; JC-1 efflux; inhibition, % at 6.6 µM; 0.1% of 190,000 active; AID 1325, 2008;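 active = inhibition above 80%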;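 note: 0% = DMSO and 100% = nicardipine control wells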
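Assay system – ABCG2 IgMXP3 and barcoded ABCB1 CCRF-Adr cell mix · Input – 3 million cells/mL in well · Reagent – JC-1 fluorescent substrate · Compound – single test compound dose, 6.6 µM final · Timing – 10 min exposure at 25 °C with rotation, no wash · Detection – flow cytometry of retained JC-1 fluorescence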
ABCB1 inh – ABCB1 efflux pump inhibitors, primary screen, cell-based, multiplex, flow cytometry, ABCG2 counter-screen | ATP-dependent translocase ABCB1 (Homo sapiens), P08183 | 0.067% of 190,000 active | AID 1326, 2008 | CCRF-Adr cells, JC-1 efflux | inhibition, % at 6.6 µM; in the data active = inhibition above about 40%;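 note: 0% = vehicle and 100% = reference inhibitor; higher value means more JC-1 retained so stronger ABCB1 efflux block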
MEKK2wt PB1 HTS – modulators of MEK5 binding to wildtype MEKK2, primary screen, biochemical, multiplex bead flow cytometry, Alexa488-MEK5; AID 1531, 2009; 1.1% of 290,000 active; Alexa488-MEK5 binding to MEKK2 WT; actives lie on both sides; binding response (% of control), % at 10 µM; Mitogen-activated protein kinase kinase kinase 2 (Homo sapiens), Q9Y2U5; in the data active = binding response below about 67% or above about 130%
* hit, by the source's call; nt = no result given; [ ] = remark or other dose. This is a sample that favours compounds with a hit; in the whole collection about 3.5% have one here.

SMILES	MEKK3 PB1 HTS	MEKK2mut PB1 HTS	WT yeast gro inh	ABCG2 block	ABCB1 inh	MEKK2wt PB1 HTS
Cc1ccc(-c2csc(/C(C#N)=C/Nc3ccc4c(c3)OCCO4)n2)cc1	113	0	-16	-3	0	105
COc1ccc(C(=O)/C(C#N)=N/Nc2ccc([N+](=O)[O-])cc2)cc1	103	0	65*	11	0	97
COc1ccc(C(CCNCc2ccc(F)cc2)c2ccc(F)cc2)cc1 (configuration not stated)	99	5	59*	0	1	128
Cc1onc(-c2ccccc2)c1C(=O)N/N=C/C(Br)=C/c1ccccc1	101	1	82*	-9	-3	102
COCCN1C(=O)/C(=C/c2ccc(OCc3ccc(C(=O)O)cc3)c(OC)c2)SC1=Nc1ccccc1	104	-2	59*	1	0	94
S=c1[nH]nc(COc2ccccc2)n1/N=C/c1ccc(Cl)cc1	104	4	nt	nt	nt	104
O=C(Nc1nc2ccccc2[nH]1)Nc1ccccc1F	100	-1	nt	nt	nt	101
CN1C(=O)C(=O)/C(=C(/O)c2ccccc2)C1c1ccc(Br)cc1 (configuration not stated)	107	6	nt	nt	nt	111
COc1ccc(OCC(=O)Nc2c3c(nn2-c2ccc(OC)cc2)CS(=O)(=O)C3)cc1	97	5	nt	nt	nt	103
Cc1ccc(N(CC(O)CN2C(=O)NC(C)(C)C2=O)S(=O)(=O)c2ccc(C)cc2)cc1 (configuration not stated)	97	-4	nt	nt	nt	93
O=C(NC(=S)Nc1ccc(N2CCOCC2)cc1)c1cccc([N+](=O)[O-])c1	102	-2	1	10	1	98
O=C(/C=C/c1ncc(C(F)(F)F)cc1Cl)OCc1ccccc1	112	10	13	-1	0	112
Cc1ccc(NC(=O)CSc2nc3c(c(=O)[nH]2)CCC3)c(C)c1	98	3	nt	nt	nt	97
COc1ccc(-c2[nH]c(-c3cc(OC)c4c(c3)OCO4)nc2-c2ccccc2)cc1	109	3	63*	10	1	106
Cc1ccnc(SCC(=O)N2CCN(c3ccccc3)CC2)n1	88	3	-12	4	1	99
c1ccc2c(c1)CC/C2=N/Nc1nc2ccccc2[nH]1	105	4	77*	2	0	132
Cc1c(C(=O)Nc2ccccc2[N+](=O)[O-])csc1-c1ccccc1	96	-2	74*	5	1	106
CC(=O)N1CC(C)Oc2ccc(S(=O)(=O)Nc3ccc(Cl)cn3)cc21 (configuration not stated)	95	2	nt	nt	nt	97
Cc1nc2ccccc2c2oc(C(=O)Nc3ccc(C(C)C)cc3)cc12	104	-12	61*	3	0	101
Cc1ccc(NC(=O)COC(=O)C(CC(C)C)N2C(=O)C3CC=CCC3C2=O)c(C)c1 (configuration not stated)	109	28	1	9	2	128
CCc1cc2ccccc2nc1Cl	102	-6	-15	1	0	93
O=C(Cn1ncc2c([nH]c3ccccc32)c1=O)Nc1ccc(CN2CCCCC2)cc1	107	25*	nt	nt	nt	147*
CCN1CCc2c(sc(NC(=O)Nc3ccc(Cl)c(Cl)c3)c2C(N)=O)C1	111	2	77*	136*	39	127
Cc1nn(Cc2ccccc2Cl)c(C)c1NC(=O)c1ccn(C)n1	91	-5	-4	0	0	92
CN1C(=S)SC(C)(C)C1(C)NO (configuration not stated)	nt	nt	65*	2	0	nt
SMILES	MEKK3 PB1 HTS	MEKK2mut PB1 HTS	WT yeast gro inh	ABCG2 block	ABCB1 inh	MEKK2wt PB1 HTS
CC1=C(C(N)=O)C(c2ccccc2F)n2nc(CCCO)nc2N1 (configuration not stated)	103	4	nt	nt	nt	104
Cc1ccccc1C(=O)NNC(=S)NC(=O)COc1ccccc1	103	3	-12	-1	-1	102
Cc1ccc(NC(=O)CCC(=O)OCc2ccc(Br)cc2)cc1	107	-2	-7	0	0	109
OCCN(CC(O)Cn1ccc2ccccc21)CC(O)Cn1ccc2ccccc21 (configuration not stated)	nt	nt	4	1	0	nt
Cc1ccccc1OCC(O)CN1CCC(C)CC1 (configuration not stated)	1.0*[inhibitor]	-47	3	6	-1	0.0*[inhibitor]
O=c1/c(=C/c2ccccn2)sc2nc3ccccc3n12	nt	nt	0	5	0	nt
COc1ccc(Nc2nc(C)c(-c3ccccc3)s2)cc1	106	15	66*	3	0	113
COc1nc(Nc2ccc([N+](=O)[O-])cc2)nc(NC2CCCCC2)n1	102	-2	88*	17	2	92
CC(C)Cn1c(=O)c(C(=O)Nc2ccccc2S(N)(=O)=O)c(O)c2ccccc21	102	6	73*	-1	0	99
S=C(NCc1ccccc1)N1CCN(Cc2ccc3c(c2)OCO3)CC1	104	3	60*	3	1	104
Cn1c(=O)c(=O)n(C)c2cc(S(=O)(=O)N3CCCC3C(=O)NCc3cccs3)ccc21 (configuration not stated)	97	-2	nt	nt	nt	93
O=C(O)/C=C/c1cn(Cc2ccccc2)nc1-c1ccc(Cl)cc1	nt	nt	-9	2	0	nt
CC(=O)OCCCNc1cc(Sc2nc3ccccc3s2)c2nonc2c1[N+](=O)[O-]	92	-5	97*	-1	0	91
Cc1nn(Cc2ccccc2Cl)c(C)c1NC(=O)NC12CC3CC(CC(C3)C1)C2	104	3	73*	0	0	104
COc1cc(/C=C2\SC(=Nc3ccccc3)N(Cc3ccco3)C2=O)ccc1OC(C)C(=O)O (configuration not stated)	119	0	11	-4	-1	100
Cc1cccc(C)c1-n1cccc1/C=C1\SC(=S)N(c2cccc(C(=O)O)c2)C1=O	100	-6	84*	-4	-1	96

Screening data: PubChem BioAssay, several laboratories
